Source: PubChem BioAssay
VLA-4 inh – inhibition in a human VLA-4 binding assay; P13612; VLA-4 expressing cells, ligand binding flow cytometry; inhibition, % (about 7 µM as worked out from the volumes in the protocol); 0.2% of 330,000 active; in the data active = inhibition above about 50%
PG9 binder – small molecules binding HIV-1 gp120 antibody PG9 | TR-FRET gp120-PG9 antibody binding | inhibition, % at 6.7 µM | 0.43% of 360,000 active; in the data active = inhibition above about 8.5%
NR2E3 ag-1 – human photoreceptor-specific nuclear receptor agonism; Q9Y5X4; CHO-S Gal4-NCOR/VP16-NR2E3 two-hybrid, luciferase; inhibition of corepressor binding, % at 3.98 µM; 0.35% of 360,000 active;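 active = inhibition above the mean of all tested compounds plus 3 SD, cut at about 70% in these data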;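 also: higher means lower luciferase signal from less NR2E3 corepressor binding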
Target sequence (Q9Y5X4 whole entry, looked up, the tested form may be a part): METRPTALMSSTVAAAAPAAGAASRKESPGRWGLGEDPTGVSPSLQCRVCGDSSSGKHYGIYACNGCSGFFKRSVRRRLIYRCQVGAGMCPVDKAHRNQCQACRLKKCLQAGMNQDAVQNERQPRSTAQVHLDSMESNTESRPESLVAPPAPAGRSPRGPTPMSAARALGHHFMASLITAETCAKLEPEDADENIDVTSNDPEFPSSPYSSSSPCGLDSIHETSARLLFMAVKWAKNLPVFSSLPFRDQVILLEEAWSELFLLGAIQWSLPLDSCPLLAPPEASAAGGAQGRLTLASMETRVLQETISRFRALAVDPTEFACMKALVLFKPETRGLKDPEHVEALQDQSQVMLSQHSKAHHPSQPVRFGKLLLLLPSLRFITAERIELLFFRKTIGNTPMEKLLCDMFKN
NR1D1 modulator – modulators of human Rev-erb alpha DNA binding. P20393. Rev-erbα–FITC-DNA binding, fluorescence polarization, 90 min. activity, % at 10 µM. 0.79% of 370,000 active. AID 1259318;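 active = activity above about 14%, limit read from the data; passing the limit was not always enough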
NR2E3 ag-2 – agonists of human nuclear receptor NR2E3; Q9Y5X4; GST-NR2E3/biotin-RetCOR TR-FRET, 1536-well; inhibition of corepressor binding, % at 4.78 µM; 0.12% of 320,000 active; AID 2300;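 active = percent inhibition above the cutoff of mean plus 3 SD of all tested compounds, set per screening campaign, cut at about 20% in these data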
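Format: 1536-well format; test system: GST-NR2E3 and biotin-RetCOR proteins; read-out basis: percent inhibition of TR-FRET ratio; timing: 5 h incubation at 4 °C; detection: time-resolved FRET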
Rev-erbA confirm – confirmation of modulators of human Rev-erb alpha DNA binding; AID 1259319; 61% of 3,000 active; shares compounds with NR1D1 modulator; activation, % at 25 µM; Rev-erb alpha FITC-DNA binding, fluorescence polarization, 90 min;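 active = activation at or above a set limit, or at least 3 SD above the negative control mean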
RORg DNA counter – counter-screen for Rev-erb alpha modulators: RORgamma DNA binding | purified RORgamma protein-FITC-DNA binding, fluorescence polarization | IC50, µM | shares compounds with NR1D1 modulator | 8% of 910 active;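 active = Compounds whose fitted half-maximal concentration for disrupting protein-DNA binding is below 10 micromolar; the record names Rev-erb in its text, so the target is in doubt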
Numbers stand for hits; . = inactive; / = no result shown. Rows were chosen to be rich in hits. Some 1.6% of all compounds tested hit in one or more screens of this group.

SMILES	VLA-4 inh	PG9 binder	NR2E3 ag-1	NR1D1 modulator	NR2E3 ag-2	Rev-erbA confirm	others
COc1ccc(NC(=O)c2cc(-c3cc(Cl)ccc3OC)n[nH]2)cc1OC	/	.	.	.	/	/
O=S(=O)(Nc1ccccn1)c1cc(Cl)ccc1Cl	.	.	.	.	.	/
CCn1c2ccccc2c2cc(CN3CCN(S(=O)(=O)CC)CC3)ccc21	.	.	/	.	.	/
Cc1ccnc(N2CCC(C(=O)Nc3ccc(Oc4ccccc4)cc3)CC2)n1	.	.	.	24	.	.
CCc1nnc(NS(=O)(=O)c2ccc(Nc3ccc([N+](=O)[O-])c4nonc34)cc2)s1	.	.	.	21.4	.	33.1	RORg DNA counter=.
Cc1nc(N2CCN(c3ccccn3)CC2)c2c(C)c(C(=O)N3CCN(c4ccc(F)cc4)CC3)sc2n1	.	.	.	20	.	.
O=C(NCc1ccco1)c1ccc(Cn2c(=O)c3sccc3n(Cc3cccc(F)c3)c2=O)cc1	.	.	.	34	.	37	RORg DNA counter=.
CC(C)NC(=O)/C(C#N)=C/c1ccc(N(C)C)o1	.	.	.	25	.	.
O=C(CSc1nnc(-c2ccc(S(=O)(=O)N3CCOCC3)cc2)o1)c1ccccc1F	.	.	.	21	.	.
CC(=O)c1cc2c(cc1NC(=O)c1ccc(C)cc1)OCCO2	.	.	.	27.6	.	.
NC(=O)CSc1ncnc2c1oc1ccccc12	.	.	.	.	.	/
CCCCOc1ccc(C(=O)NC2CCCCN(CCC)C2=O)cc1 (stereo not drawn)	/	.	/	.	/	/
COc1ccc(C)cc1NC(=O)c1cnc2scc(C)n2c1=O	/	.	.	27	/	.
COc1cc(OC)cc(C(=O)N2CCC(C(=O)NCCc3ccccc3)CC2)c1	.	.	.	.	.	/
CN(C)C(=O)CSc1nc(-c2cccs2)c(-c2cccs2)[nH]1	.	.	.	22	.	24
COC(=O)C1(C)CCCC2(C)C1CCC13OCC(CC21)C(O)(C(C)C)C3O (stereo not drawn)	/	.	.	.	/	/
N#Cc1nnn2c1nc(N)c1c(Cl)cccc12	/	.	.	36.8	/	15.3
O=C1COc2ccc(C(=O)COC(=O)c3c(F)cccc3Cl)cc2N1	.	.	.	16.0	.	.
Cc1ccccc1NC(=O)N1CCN(c2ncccn2)CC1	.	.	.	.	.	/
CCc1cc2c(C)cc(C)cc2nc1SCC(=O)Nc1cc(C)on1	.	.	.	97.0	.	18.8
CCCNC(=O)NC(=O)CSc1ccc(C)cc1C	.	.	.	.	.	/
C=CCNC(=S)N(C)[C@H]1C[C@H]2c3cc(-c4ccccc4C)ccc3CCN2C[C@H]1[C@H](C)O	/	.	/	.	/	/
CC(NC(C(=O)c1ccccc1)c1ccccc1)c1ccccc1 (stereo not drawn)	/	.	.	.	/	/
O=C(c1ccccc1)c1nn(-c2ccccc2)c(=O)cc1C(F)(F)F	.	.	.	.	.	/
CCOC(=O)c1sc(NC(=O)c2ccccc2OCC)nc1C	.	.	.	35.9	.	.
SMILES	VLA-4 inh	PG9 binder	NR2E3 ag-1	NR1D1 modulator	NR2E3 ag-2	Rev-erbA confirm	others
O=C1c2ccccc2C(=O)N1c1ncc(Cc2ccc(Cl)cc2)s1	.	.	.	.	.	/
O=[N+]([O-])c1cc([N+](=O)[O-])c(Oc2cccc3ccccc23)cc1NN1CCCCC1	/	.	.	.	/	/
COc1cccc(-c2nn(-c3ccc(C)cc3)cc2C(=O)N2CCN(C3CCS(=O)(=O)C3)CC2)c1 (stereo not drawn)	.	.	.	.	.	/
CCOc1ccc(NC(=O)c2ccc(NC(=O)c3cn4c5c(c(N6CCN(C)CC6)c(F)cc5c3=O)OCC4C)cc2)cc1 (stereo not drawn)	.	.	.	70	.	41
Cc1ccc(NC(=O)Cc2ccc(-c3ccccc3)cc2)nc1	.	.	.	.	.	/
Cc1cc(=O)[nH]c(SCC(=O)c2ccc(C(C)C)cc2)n1	.	.	.	.	.	/
Cc1ccc(-c2cc(C(=O)N3CCN(c4ccccc4O)CC3)c3ccccc3n2)o1	.	.	.	.	.	/
COc1ccc(-n2c(Cc3cc(=O)[nH]c(=O)[nH]3)nnc2SCC(=O)Nc2ccccc2)cc1	.	.	.	.	.	/
O=[N+]([O-])c1ccc(NCCCN2CCC(C(O)(c3ccccc3)c3ccccc3)CC2)cc1	/	/	/	.	/	/
CCc1nnc(NC(=O)CSc2nc(-c3ccc(F)cc3)cc(-c3ccccc3)c2C#N)s1	/	.	.	38	/	.
Cc1ccc(C)c(NC(=O)c2ccc(OCc3c(C)noc3C)cc2)c1	.	.	.	.	.	/
CCCCCCNC(=O)C(C#N)c1nc2ccccc2nc1N1CCOCC1 (stereo not drawn)	.	.	.	39.7	.	33.6	RORg DNA counter=.
CCOC(=O)c1sc(NC(=S)NC(=O)c2ccc(OC)cc2)nc1C	.	.	.	83.1	.	65.5	RORg DNA counter=.
COCCn1c(=NC(=O)c2nc3ccccc3s2)sc2cc(S(C)(=O)=O)ccc21	.	.	.	89	.	63	RORg DNA counter=.
COc1cc2nc(-c3ccccc3)nc(N3CCCC3)c2cc1OC	/	.	/	41.6	/	24.6
COc1ccc(CC(=O)Nc2ccc(-c3cn4ccc(C)cc4n3)cc2)cc1	.	.	.	16	.	.
C(=Cc1nc2ccccc2o1)c1ccc2c(c1)OCO2	/	.	.	.	/	/
COc1ccc(Cl)cc1-c1nc(-c2ccncc2)no1	.	.	.	30	.	.
O=S(=O)(NCc1ccncc1)c1ccc(F)c(F)c1	/	.	.	.	/	/
COc1cc2oc(=O)c3c(c2cc1OCC(=O)c1c(C)n(C)c2ccccc12)CCCC3	.	.	.	36.1	.	.
CCOc1ccc(NC(=O)C2CCCN(S(=O)(=O)c3ccc4c(c3)C(C)(C)C(=O)N4C)C2)cc1 (stereo not drawn)	/	.	.	.	/	/
O=c1c(C(c2ccc(Cl)cc2)c2c(O)nc3n(c2=O)CCS3)c(O)nc2n1CCS2	.	.	.	.	.	/
O=c1c2ccccc2nc2sc(Nc3cccc(Cl)c3)nn12	.	.	.	127	.	88	RORg DNA counter=.
Cc1nc(N2CCN(c3ccccn3)CC2)c2c(C)c(C(=O)Nc3c(F)cc(F)cc3Br)sc2n1	.	.	.	46	.	.
O=C(CCS(=O)(=O)c1ccccc1)Nc1ccc(F)cc1F	/	/	/	.	/	/
Cc1ccc(-c2nc(NC(=O)CSc3cc(C)c4ccccc4n3)ns2)cc1	.	.	.	499	.	61	RORg DNA counter=.
Cc1ccc(OCCOc2ccc(Cl)cc2Cl)c(Br)n1	/	/	/	.	/	/
CC(C)(C)C(=O)OC12CCCN(C1)/C(=C/c1ccc(Cl)cc1)C2 (stereo not drawn)	/	/	/	.	/	/
CCCCCNC(=O)c1ccc2c(=O)n(CCCOCC)c(=S)[nH]c2c1	.	.	.	.	.	/
Cc1nc(N2CCC(C)CC2)c2c(C)c(C(=O)Nc3ccc(C)c(F)c3)sc2n1	.	.	.	46	.	32	RORg DNA counter=.
